Reference: the RNAGym collection of RNA variant scans (doi:10.1101/gad.245936.114)
Fewer inactive variants are shown than the library holds.

B1: tRNA (parent)
chain: CUCUCGGUAGCCAAGUUGGUUUAAGGCGCAAGACUUUAAUUUAUCACUACGAAAUCUUGAGAUCGGGCGUUCGACUCGCCCCCGGGAGAUUUUUUCCUCGAGCAA

Variants of: B1
Assay: nonsense suppression (GFP-seq) (ratio to wild type); higher = more function; SUP4oc tRNA, yeast GFP reporter sort-seq
Outline: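 Each variant's nonsense suppression (GFPSEQ) is a cell-share-weighted bin median GFP/RFP relative to the unmutated parent tRNA. Yeast with genome-integrated tRNA variants from a ~3% random-mutation library, a galactose-driven GFP ochre reporter and RFP were grown in raffinose/galactose medium with 80 mg/L adenine, then sorted into GFP/RFP bins for Illumina sequencing. Variants needed ≥100 reads and ≥30 cells.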

Variant | nonsense suppression
G7A C11U U35A A54C C64U C83G | ≤ 0.026
G67A G78U | 0.0411
C12U G28A | 0.51
C27A G84A G86C | ≤ 0.026
A30U U58A G78U | 0.776
G25U C34U G59A | 1.15
U8C A54C | 0.0833
C34U G61A | 0.0297
G61A G84C | 0.0752
C12U A31G C77G | ≤ 0.026
U22G C29U | 1.15
C77A C81U | ≤ 0.026
A31G A33G C56A G65U | ≤ 0.026
U4C A54C | 1.01
C3U A13U C34G | ≤ 0.026
C12U G88U | 0.0717
U4C G61C | 0.86
A14U G84A | ≤ 0.026
G15A A31U U35C U76G C83U | ≤ 0.026
C79G C82G | ≤ 0.026
U2C A24C | 0.0326
U8C G28C | 0.0327
A74G C83G | ≤ 0.026
U8C A31G | 0.0327

Variant | nonsense suppression
G7C A9U | 0.0428
C83U G84U | 0.027
A14U G15C A60C C79U | ≤ 0.026
C3G C11A C81G | ≤ 0.026
U21G G61C | 0.105
U21C A23C U71G G78A | ≤ 0.026
G26U G61A | ≤ 0.026
U2G A9U | 0.0677
C3U A9G | 0.195
A31C U76G | ≤ 0.026
U35C U63G | 0.0352
U70C A74G A87C | ≤ 0.026
A14C C56G C72G G86A | ≤ 0.026
A9G U22G | 0.254
A74G G78U | 0.0279
U2A C34G G85C A89C | 0.25
U22C G78C | 0.195
C3U C5U | 0.158
U16G A54U U63G | 0.278
C5G U57G U71G | ≤ 0.026
U21C G78U | 0.442
U21C G78C | 0.211
G28C A33U C82U A89U | ≤ 0.026
G67A U76A G85U | ≤ 0.026

Variant | nonsense suppression
A30U G69U C80U | ≤ 0.026
U4G C12G | 0.0311
C79A G84C | ≤ 0.026
C34G U71G | ≤ 0.026
U2C C5A | ≤ 0.026
U4C G26U C34G U35A C82A | ≤ 0.026
C11A U63G | ≤ 0.026
C1A G10U G61A A62C G73C | ≤ 0.026
C11U G61C | 0.0829
A13U G61C | 0.191
C29U U35C U58G C64U G66C | ≤ 0.026
A54U G67A | 0.0673
G15C G18U U76G A87G | ≤ 0.026
G15C A87U | ≤ 0.026
U2A C34A G78U G86U | ≤ 0.026
C34G A74U | ≤ 0.026
U22A C75U | 1.15
U4G A60C G85A | ≤ 0.026
G78A A87C | 0.032
U76C G78A | 0.0382
C29U G85U | 0.0262
U22C U76C | 1.02
C75U G85U | 1.12
A33G U55A A74C | ≤ 0.026

Variant | nonsense suppression
G26C C29U G67U | ≤ 0.026
C81U G84A | 0.0642
A33G G88C | ≤ 0.026
G10C C79U | ≤ 0.026
C83U A87G | 0.0621
U57A G84U | 0.0408
U22A A30U | 0.177
U17A U63A U76C | 0.155
A13C C75U G85U | 0.333
A13C G88A | 0.0766
U17A A24C | 0.902
C3U G32A G67U G69C | ≤ 0.026
U4A U22G | 0.155
U63G G78A | 0.0891
U17G U21G | 0.717
U76G C79G G88A | ≤ 0.026
C29G G32A G67U C75A | ≤ 0.026
U8C U21G | 0.0903
U8C U21A | ≤ 0.026
C5U U63A | 0.0305
U17A A60C | 0.19
A54U C79U | 0.571
U22G G78C | 0.0318
A9G U22A U35G | ≤ 0.026

Variant | nonsense suppression
A33U | 0.0699
A24U A62U | 0.0332
C75U U76G | 0.172
A24G G85A | 0.189
A9U G61A C72A | ≤ 0.026
G15U C29U | ≤ 0.026
G19A U21G C64U | ≤ 0.026
C72U G73C C79G | ≤ 0.026
G73A U76C | 0.682
G67C C81A | ≤ 0.026
U21G U22G | 0.571
U17G C64A | 0.0364
G25U C75U | ≤ 0.026
G26U U71G G85U | ≤ 0.026
A24C G25U | ≤ 0.026
G15C G65A | ≤ 0.026
U17C G88U | ≤ 0.026
C1A A54G U58C U71C | ≤ 0.026
U22A A31G | 1.05
U8A G85U | 0.071
A9G G61C | 1.06
A9U A33G | 0.0334
C11U A30G A31U U35G G67C U76C | ≤ 0.026
G19C A30U | ≤ 0.026

Variant | nonsense suppression
U16A U17G | 1.16
U2C G86A | ≤ 0.026
U17A A30G | 0.369
U20C A54U | 0.62
C1U G32U U55A A62C G67C | ≤ 0.026
G28A G66C A87U | ≤ 0.026
C29G U58A | ≤ 0.026
G32U A54C C81G | ≤ 0.026
U2C A31G C72U | ≤ 0.026
G28A G66A | 0.152
C1A U2G G19A G32C A89G | ≤ 0.026
G28A A31G G73C | ≤ 0.026
A54C A60U | 1.09
G61A A62C | 0.0863
U4C C80U | 0.651
G28U G61C | 0.321
G28U G61U | 0.191
U21G G28A A31G | 0.266
A9U G25U G26C C64A G65A G73A | ≤ 0.026
U16G U17A G19A C27A | ≤ 0.026
G67A A74U | 0.0276
U4G U20G | 0.834
U20A G61U | 0.217
A23G C34A | ≤ 0.026

Variant | nonsense suppression
A60C G67A | ≤ 0.026
G28A A33G | 0.161
A33G U63A | 0.031
A74G C81G | ≤ 0.026
U21A G61U | 0.791
U2C C80A | ≤ 0.026
G7A U35G G59A | ≤ 0.026
C29U C68U | 0.272
C11U G28A A33G | ≤ 0.026
G28A U63C G85U | 0.0331
C12U G26U G84A | ≤ 0.026
C34G G78A C81G | ≤ 0.026
G61A U63A | 0.304
C3G A30G U58A | ≤ 0.026
G7U C11U C56G | ≤ 0.026
A23C C34U G78U | ≤ 0.026
G19A U63G | 0.143
U20A U71A | ≤ 0.026
G7A A30U | 0.0309
A60C G73U | 0.049
G61A G69A | 0.0276
C1A C11U C12U A14U A62U | ≤ 0.026
U55C | 1.09
